# Compound activity as filed in PubChem.
# ASAP1 inh = inhibitors of human ASAP1 ArfGAP activity; ASAP1-stimulated ARF1 GTP hydrolysis, GDP FP detection; 0.19% of 360,000 active; inhibition, % at 16.5 µM; Q9ULH1; in the data active = inhibition above about 25%
# Target sequence (Q9ULH1 325-724 limits assumed): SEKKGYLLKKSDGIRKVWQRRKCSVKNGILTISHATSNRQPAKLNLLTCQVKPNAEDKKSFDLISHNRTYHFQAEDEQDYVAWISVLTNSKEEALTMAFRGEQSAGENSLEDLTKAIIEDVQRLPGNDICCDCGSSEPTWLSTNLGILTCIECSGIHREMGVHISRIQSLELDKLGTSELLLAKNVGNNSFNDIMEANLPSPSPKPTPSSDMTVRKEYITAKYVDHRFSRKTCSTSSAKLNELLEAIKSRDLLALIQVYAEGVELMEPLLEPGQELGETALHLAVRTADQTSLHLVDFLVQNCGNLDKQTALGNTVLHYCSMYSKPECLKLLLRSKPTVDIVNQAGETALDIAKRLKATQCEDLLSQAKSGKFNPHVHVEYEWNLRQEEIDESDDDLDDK
# LEDGF integ inh = blocks HIV-1 LEDGF/p75-dependent DNA integration | inhibition, % at 3.7 µM | 0.64% of 370,000 active | TR-FRET IN-LEDGF/p75 DNA integration, Eu/Cy5;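 active = inhibition above the screen-wide mean plus 3 SD, cut at about 13% in these data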;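 also: signal is the Cy5 over europium emission ratio at 671 and 618 nm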
# TDP2 inh = blocks human TDP2 phosphodiesterase activity; inhibition, % at 12.8 µM; recombinant TDP2, T5PNP hydrolysis, p-nitrophenol absorbance 415 nm; 0.34% of 370,000 active; O95551;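 active = inhibition above the mean of all tested compounds plus 3 SD, set per campaign, cut at about 25% in these data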
#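 Test system: human TDP2 enzyme; Input: 120 nM TDP2 per well; Buffer or medium: Mg2+-containing Tris-HCl buffer, pH 7.5; Reagent: 5 mM T5PNP; Dosing: 12.8 µM single point, 1% DMSO; Incubation: reaction 2 h, 37 °C; Detection: p-Nitrophenol epi absorbance; Read-out: % inhibition relative to enzyme-containing and enzyme-free wells; Replicates: single well per compound.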
# Casp6 inh = caspase-6 (human) enzyme inhibition. P55212. AID 686996. 0.53% of 350,000 active. inhibition, % at 12.5 µM. purified caspase-6, Z-VEID-R110 cleavage fluorescence;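 active = mean inhibition across replicates at least about 35%, with every replicate also reaching that limit, limit read from the data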
# ARFGAP1 inh = rat ARFGAP1 inhibition. AID 651572. 0.26% of 360,000 active. Q62848. inhibition, % at 16.5 µM. Arfgap1-stimulated ARF1 GTP hydrolysis, GDP FP detection;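 active = inhibition above a per-plate limit, mean inhibition of low control wells plus 3 SD, cut at about 25% in these data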
# Target sequence (Q62848 1-136 limits assumed): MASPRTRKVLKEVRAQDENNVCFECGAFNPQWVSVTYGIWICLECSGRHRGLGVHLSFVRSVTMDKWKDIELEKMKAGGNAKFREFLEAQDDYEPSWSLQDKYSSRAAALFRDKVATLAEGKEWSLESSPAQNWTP
#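 Assay system: purified rat His6-Arfgap1 residues 1-136 (GAP domain); Reagent: human Δ17 ARF1 bound to GTP; Dosing: 16.5 µM single point, 1.26% DMSO; Times: GTP hydrolysis reaction 2 h at 25 °C; Signal: FP, GDP Alexa 633 tracer displaced from anti-GDP antibody, 620/688 nm; Measure: % inhibition from polarization.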
# IN multimer act = counter-screen for LEDGF/p75 integration inhibitors: HIV-1 integrase multimerization activators; shares compounds with LEDGF integ inh; TR-FRET HIV-1 integrase multimerization, biochemical; activation, % at 7.7 µM; 17% of 2,000 active; AID 1053131; in the data active = activation above about 8.9%
# TR-FRET interf = optically interferes with TR-FRET readout in LEDGF counter-screen; shares compounds with LEDGF integ inh; TR-FRET optical interference counterscreen, HIV-1 IN multimerization; inhibition, % at 7.7 µM; 2,000 tested, under 10 active; AID 1053135;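 active = inhibition above the mean over all tested compounds plus 3 SD, which no compound reached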
# IN-LEDGF confirm = LEDGF/p75-dependent HIV-1 integration inhibition, confirmation | TR-FRET LEDGF/p75-dependent HIV-1 integration, biochemical | inhibition, % at 3.7 µM | 36% of 2,000 active | shares compounds with LEDGF integ inh; in the data active = inhibition above about 14%
# Hits are given with their value; i = inactive; nt = not tested or not shown. Sampled rows, rich in hits. Any-hit rate of the full collection: about 1.3%.
SMILES,ASAP1 inh,LEDGF integ inh,TDP2 inh,Casp6 inh,ARFGAP1 inh,IN multimer act,TR-FRET interf,IN-LEDGF confirm
CN1C(=O)S/C(=C/c2cccn2-c2cccc(C(=O)O)c2)C1=O,i,i,i,i,i,nt,nt,nt
COc1ccc(CCn2c(=O)c3cccnc3n(Cc3ccc([N+](=O)[O-])cc3)c2=O)cc1OC,i,i,i,nt,i,nt,nt,nt
COc1cc(C2C3=C(COC3=O)Oc3cc4c(cc32)OCO4)cc(OC)c1O (stereo unspecified),i,23.1,i,i,i,i,i,i
Cc1ccc(C)c(OCc2cc(C(=O)N3CCNC(=O)C3)no2)c1,i,27,i,i,i,i,i,i
Cc1cc(C(C)(C)C)cc(C)c1S(=O)(=O)N1CCN(C(=O)c2cc([N+](=O)[O-])c[nH]c2=O)CC1,i,28.4,i,i,i,i,i,i
COc1ccc(S(=O)(=O)Nc2ccc3c(c2)C(=O)N([C@@H](C)CO)C[C@H](C)[C@H](CN(C)S(=O)(=O)c2cccs2)O3)cc1,nt,nt,nt,i,nt,nt,nt,nt
CC(=O)NC1=NC(=O)/C(=C/c2cc(C)n(-c3cccc(C(=O)O)c3)c2C)S1,i,31.3,i,67.2,i,14.1,i,i
CCc1ccc(C2CC(=O)N3CN(c4ccccc4)CSC3=C2C#N)cc1 (stereo unspecified),i,i,i,i,i,nt,nt,nt
CCOC(=O)N1CCN(C(=O)c2ccc3nc4ccc(Cl)cc4c(=O)n3c2)CC1,i,17.6,i,nt,i,i,i,i
Cc1ccc(NC(=O)C2CCCN(S(=O)(=O)c3cnc[nH]3)C2)c(Br)c1 (stereo unspecified),i,i,i,i,i,nt,nt,nt
Cn1c(SCC(=O)Nc2nc3c(s2)CCCC3)nnc1-c1ccccc1,i,i,i,nt,i,nt,nt,nt
C=CCn1c(CNC(=O)c2ccco2)nnc1SCC(=O)c1ccccc1,i,i,i,i,i,nt,nt,nt
CNC[C@H](O)c1ccc(O)c(O)c1,i,18,i,nt,i,i,i,i
CC(C(=O)N(C)C1CCS(=O)(=O)C1)N1C(=O)/C(=C/c2ccc(F)cc2)SC1=S (stereo unspecified),i,i,i,i,i,nt,nt,nt
C[C@H]1CN([C@@H](C)CO)S(=O)(=O)c2ccc(C3=CCCC3)cc2O[C@@H]1CN(C)C(=O)C1CCC1,nt,nt,nt,i,nt,nt,nt,nt
N#Cc1nc(-c2cccc(Cl)c2)oc1N1CCC(C(N)=O)CC1,i,26,i,i,i,i,i,i
COc1ccc(-c2csc3nc(C(C)(C)C)oc(=O)c23)cc1OC,i,16,i,i,i,i,i,i
CCN(CC)c1cc(Oc2ccccc2)ncn1,i,46.9,i,nt,i,i,i,i
O=C(O)COc1ccc2c(c1)O/C(=C\c1ccco1)C2=O,i,41.1,i,51.7,i,26.6,i,46.0
Cc1ccc(C(=O)CSc2nccn2-c2ccccc2)cc1,i,i,i,nt,i,nt,nt,nt
C=CCSC1=N/C(=C\C=C\c2ccco2)C(=O)S1,i,62,i,nt,i,i,i,75
O=C(NCc1ccco1)c1cc2ccc(O)cc2oc1=O,i,30,i,nt,i,20,i,19
CC(=O)N1CCC(N(C(=O)Nc2c(F)cccc2F)C(C)C)CC1,i,20,i,i,i,i,i,i
O=C(/C=C/c1ccco1)NC(=S)Nc1cccc(C(=O)O)c1,i,44,i,36,i,i,i,16
Cc1c(C)c2cc(Cl)c(OC(C)C(=O)NCCN3CCOCC3)cc2oc1=O (stereo unspecified),i,i,i,i,i,nt,nt,nt
SMILES,ASAP1 inh,LEDGF integ inh,TDP2 inh,Casp6 inh,ARFGAP1 inh,IN multimer act,TR-FRET interf,IN-LEDGF confirm
CCOC(=O)c1c(C)c(C(=O)NC2CCCCCC2)c(C)n1C,i,66,i,nt,i,i,i,i
CC(C)(C)c1ccc(-c2nc(C#N)c(N3CCC(C(N)=O)CC3)o2)cc1,i,i,i,i,i,nt,nt,nt
COc1ccc(C(CC(=O)NC(C)c2ccc(-c3ccccc3)cc2)NC(C)=O)cc1 (stereo unspecified),i,i,i,i,i,nt,nt,nt
COc1ccc(/C=C/C(=O)N2CCCc3ccccc32)cc1,i,21,i,i,i,9.5,i,19
COc1ccc(S(=O)(=O)N2CCN(C(=O)CNC(=O)c3ccc4c(c3)OCO4)CC2)cc1,i,i,i,i,i,nt,nt,nt
Cc1ccc(S(=O)(=O)N(CC(=O)NCc2cccnc2)C2CCCCC2)cc1,i,i,i,i,i,nt,nt,nt
CCCOc1ccc(/C=C/c2[nH]c(=O)[nH]c(=O)c2[N+](=O)[O-])cc1OCC,i,i,i,i,i,nt,nt,nt
C/C(=C\c1ccccc1)CN1CCN(c2ccccc2)CC1,i,i,i,nt,i,nt,nt,nt
COc1ccc(NC(=O)CSCC(=O)N2c3ccccc3CCc3ccccc32)cc1,i,i,i,i,i,nt,nt,nt
CN(Cc1ccccc1)c1cc2c(c3c1ccn3C)C1CCC2O1 (stereo unspecified),i,i,i,i,i,nt,nt,nt
Cn1nnnc1SCC(=O)N1CCN(c2ccc(Cl)cc2)CC1,i,56.6,i,nt,i,i,i,i
O=C(Nc1cccc(NC(=O)c2ccc([N+](=O)[O-])o2)c1)c1ccco1,i,i,i,i,i,nt,nt,nt
COCCN(CCOC)Cc1c(O)ccc2c1O/C(=C\c1ccc(C)o1)C2=O,i,40.1,i,i,i,12.6,i,14.1
CC(C)(C)Sc1ccc2nc3c(n2c1)CCCC3,i,i,i,nt,i,nt,nt,nt
O=C1CCCC(O)=C1N=Nc1ccc(C(=O)O)cc1,i,22,i,38,i,37,i,32
C/C=C(\C)CN1CCN(c2ccccc2)CC1,i,27,i,nt,i,i,i,i
CCOC(=O)N1CCN(C(=O)CCc2ccccc2)CC1,i,56,i,i,i,i,i,i
O=c1c(C=NCCCO)c(-c2ccccc2)[nH]n1-c1nc2ccccc2s1,i,21,i,i,i,i,i,i
C[C@@H]1CN([C@@H](C)CO)C(=O)c2cc(-c3ccccc3F)cnc2O[C@H]1CN(C)C,nt,nt,nt,i,nt,nt,nt,nt
CCCC#Cc1ccc([C@H]2[C@@H](CO)N3C(=O)CN(C(=O)c4cccnc4)C[C@@H]23)cc1,nt,nt,nt,i,nt,nt,nt,nt
O=C(CCNS(=O)(=O)c1ccccc1)NNC(=O)C1COc2ccccc2O1 (stereo unspecified),i,14,i,i,i,i,i,i
O=C(O)c1ccc(-n2cccc2/C=C2/NC(=O)N(c3ccccc3)C2=O)cc1,i,22,i,70,i,14,i,31
CN(Cc1ccccc1)Cc1nc2c(c(=O)n(C)c(=O)n2C)n1CCc1ccccc1,i,22.7,i,nt,i,i,i,i
CCn1c(=O)n(CC(=O)NCC2CCCO2)c(=O)c2c3c(sc21)CCCC3 (stereo unspecified),i,i,i,i,i,nt,nt,nt
